Assay results published in ChEMBL document CHEMBL1152449, “6-methyl-2,4-disubstituted pyridazin-3(2H)-ones: a novel class of small-molecule agonists for formyl peptide receptors” (J Med Chem, 2009).

Assays:
[1] = target: T1, fMet-Leu-Phe receptor (Homo sapiens, UniProt P21462); assay: Agonist activity at FPR1 expressed in human HL60 cells assessed as induction of intracellular calcium flux by FLIPR3 calcium assay; format: functional, cell-based, HL-60
T1 sequence (P21462 whole entry): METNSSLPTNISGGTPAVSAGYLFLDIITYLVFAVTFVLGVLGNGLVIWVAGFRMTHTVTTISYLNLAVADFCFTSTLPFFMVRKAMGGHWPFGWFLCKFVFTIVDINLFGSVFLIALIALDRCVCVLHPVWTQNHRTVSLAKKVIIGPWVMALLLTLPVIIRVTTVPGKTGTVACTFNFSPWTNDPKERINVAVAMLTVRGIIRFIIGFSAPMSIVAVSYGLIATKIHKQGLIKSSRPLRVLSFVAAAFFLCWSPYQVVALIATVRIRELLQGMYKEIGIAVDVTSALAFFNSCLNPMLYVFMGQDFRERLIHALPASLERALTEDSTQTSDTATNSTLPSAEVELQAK
Outline: (§1)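 HL-60 cells stably transfected with the receptor, grown in RPMI with 10% heat-inactivated FCS, 10 mM HEPES, antibiotics and G418 (1 mg/mL). They were then washed, resuspended in HBSS+ (2 × 10^5 cells/well) and read on a FlexStation II.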

[2] = target: T2, N-formyl peptide receptor 2 (Homo sapiens, UniProt P25090); assay: Agonist activity at FPRL1 expressed in human HL60 cells assessed as induction of intracellular calcium flux by FLIPR3 calcium assay; format: functional, cell-based; settings: hl-60; outline: as §1
T2 sequence (P25090 whole entry): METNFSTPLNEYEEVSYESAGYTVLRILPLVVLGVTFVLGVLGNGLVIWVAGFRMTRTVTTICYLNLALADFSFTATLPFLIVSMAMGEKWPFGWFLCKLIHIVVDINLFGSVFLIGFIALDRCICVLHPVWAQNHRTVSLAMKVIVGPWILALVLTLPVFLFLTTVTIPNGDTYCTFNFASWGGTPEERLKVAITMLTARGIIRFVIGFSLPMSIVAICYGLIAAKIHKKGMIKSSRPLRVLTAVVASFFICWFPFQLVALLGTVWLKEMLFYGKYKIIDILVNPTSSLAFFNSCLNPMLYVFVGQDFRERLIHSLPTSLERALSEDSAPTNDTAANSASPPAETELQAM

[3] = target: T3, N-formyl peptide receptor 3 (Homo sapiens, UniProt P25089); assay: Agonist activity at FPRL2 expressed in human HL60 cells assessed as induction of intracellular calcium flux by FLIPR3 calcium assay; format: functional, cell-based; settings: hl-60; outline: as §1
T3 sequence (P25089 whole entry): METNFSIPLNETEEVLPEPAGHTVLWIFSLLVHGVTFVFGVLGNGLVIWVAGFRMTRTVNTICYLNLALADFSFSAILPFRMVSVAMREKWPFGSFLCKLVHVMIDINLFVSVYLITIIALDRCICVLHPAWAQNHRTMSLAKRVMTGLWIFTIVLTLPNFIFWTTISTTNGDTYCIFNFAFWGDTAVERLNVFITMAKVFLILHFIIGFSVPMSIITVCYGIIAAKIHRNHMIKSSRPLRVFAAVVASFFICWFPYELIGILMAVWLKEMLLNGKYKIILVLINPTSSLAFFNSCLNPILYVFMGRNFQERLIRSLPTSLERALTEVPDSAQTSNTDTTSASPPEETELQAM

[4] = target: T1, fMet-Leu-Phe receptor; assay: Agonist activity at FPR1 in human neutrophiles assessed as induction of intracellular calcium flux by FLIPR3 calcium assay; format: functional, cell-based
[5] = target: T4, fMet-Leu-Phe receptor (Homo sapiens) (UniProt P21462); assay: Agonist activity at FPR1 expressed in human HL60 cells assessed as induction of intracellular calcium flux by FLIPR3 calcium assay relative to N-formyl-methionyl-leucyl-phenylalanine; format: functional, cell-based; settings: HL-60
T4 sequence (whole entry): T1 sequence (P21462 whole entry)

Compound: COc1cccc(Cc2cc(C)nn(CC(=O)Nc3ccc4c(c3)OCO4)c2=O)c1
- EC50 ([1]; read-out: EC50): 2.3 µM
- EC50 [2]: Not Active
- EC50 [3]: Not Active
- EC50 [4]: 3.6 µM
- Activity [5]: 50%

Compound: COc1cccc(Cc2cc(C)nn(CC(=O)c3ccc(Br)cc3)c2=O)c1
- EC50 ([1]; hl-60): Not Active
- EC50 [2]: Not Active
- EC50 [3]: Not Active
